Results collected from several papers.
Protocols differ between the studies behind these lines.
SLC6A3: Sodium-dependent dopamine transporter (SLC6A3, Homo sapiens, UniProt Q01959)
USP51: Ubiquitin carboxyl-terminal hydrolase 51 (USP51, Homo sapiens, UniProt Q70EK9)
CA12: Carbonic anhydrase 12 (CA12, Homo sapiens, UniProt O43570)
DRD3: D(3) dopamine receptor (DRD3, Homo sapiens, UniProt P35462)

CNc1cc(Oc2cc(C(=O)Nc3cc(N4CCN(C)CC4)cc(C(F)(F)F)c3)ccc2C)ncn1  inhibition (Serine/threonine-protein kinase ATR (ATR, Homo sapiens, UniProt Q13535); target engagement in cells; inhibitor; chemoproteomics; Huh-7; 1 µM): -18%
c1ccc(CCCC2CCN(CCCCn3nnnc3C(c3ccccc3)c3ccccc3)CC2)cc1  inhibition (SLC6A3; transporter uptake; inhibitor; HEK293; 1 µM): 63%
O=c1c(-c2ccc(O)cc2)coc2cc(O[C@@H]3O[C@H](CO)[C@@H](O)[C@H](O)[C@H]3O)ccc12  inhibition (USP51; enzyme activity; inhibitor; 5 µM): 39%
O=C1NC(=S)C(=Cc2cn(-c3ccccc3)nc2-c2ccc(Br)cc2)S1  inhibition (CA12; enzyme activity; inhibitor; absorbance; 10 µM): 49.8%
CC(C)c1ccccc1OCCOCC(O)CN1CCN(c2cccc(C(F)(F)F)c2)CC1 (stereo not shown)  inhibition (DRD3; enzyme activity; inhibitor; 10 µM): 14.3%
CS(=O)(=O)c1ccc(Nc2ccc3c(c2)OCO3)c([N+](=O)[O-])c1  inhibition (Solute carrier family 2, facilitated glucose transporter member 5 (SLC2A5, Homo sapiens, UniProt P22732); transporter uptake; inhibitor; MCF7; 25 µM): ~90%
Cc1c(Cl)cccc1-c1ccc(CNCC(O)c2ccccc2)o1 (stereo not shown)  inhibition (DRD3; enzyme activity; inhibitor; 10 µM): 21.5%
Oc1cccc(Nc2nc(-c3ccc(F)cc3F)cs2)c1  inhibition (Peroxisome proliferator-activated receptor gamma (PPARG, Homo sapiens, UniProt P37231); cell-free assay; 10 µM): 86.5%
CCOC(=O)C1CSc2[nH]c(=O)sc2C1c1cn(-c2ccccc2)nc1-c1ccc(OC)cc1 (stereo not shown)  inhibition (CA12; enzyme activity; inhibitor; absorbance; 10 µM): 78%
COc1cc(C(C)=O)ccc1O  inhibition (USP51; enzyme activity; inhibitor; 5 µM): 48%
COc1cc(CNCCc2c[nH]c3ccccc23)cc(Cl)c1OCC(N)=O  inhibition (DRD3; enzyme activity; inhibitor; 10 µM): 39.6%
CCOC(=O)C1CSc2[nH]c(=O)sc2C1c1cn(-c2ccccc2)nc1-c1ccc(Cl)cc1 (stereo not shown)  inhibition (CA12; enzyme activity; inhibitor; absorbance; 1 µM): 73.2%
O=C(CO)[C@@H](O)[C@H](O)[C@H](O)CO  inhibition (USP51; enzyme activity; inhibitor; 5 µM): 97%
Cc1ccc(Nc2nccc(N(C)c3ccc4c(C)n(C)nc4c3)n2)cc1S(N)(=O)=O  inhibition (Tyrosine-protein kinase Lyn (Lyn, Mus musculus, UniProt P25911); enzyme activity; inhibitor; 0.3 µM): 66%
CCOC(=O)C1CSc2[nH]c(=O)sc2C1c1cn(-c2ccccc2)nc1-c1ccc(C)cc1 (stereo not shown)  inhibition (CA12; enzyme activity; inhibitor; absorbance; 1 µM): 52.9%
c1ccc(C2CCN(CCCCn3nnnc3C(c3ccccc3)c3ccccc3)CC2)cc1  inhibition (SLC6A3; transporter uptake; inhibitor; HEK293; 1 µM): 93.9%
COC(=O)C[C@](O)(CCCC(C)(C)O)C(=O)O[C@@H]1C(OC)=C[C@]23CCCN2CCc2cc4c(cc2[C@H]13)OCO4  inhibition (USP51; enzyme activity; inhibitor; 5 µM): 0%
CC(=O)Nc1ccc(N2C(=O)CC(NCCc3ccccc3)C2=O)cc1 (stereo not shown)  inhibition (DRD3; enzyme activity; inhibitor; 10 µM): 5.54%
CN1C(=O)/C(=C2/C(=O)Nc3ccccc32)c2ccccc21  inhibition (USP51; enzyme activity; inhibitor; 5 µM): 48%
c1ccc(CCC2CCN(CCCCn3nnnc3C(c3ccccc3)c3ccccc3)CC2)cc1  inhibition (SLC6A3; transporter uptake; inhibitor; HEK293; 1 µM): 80.3%
CC(O)c1ccc(-c2ccc(CNCCc3c[nH]c4ccccc34)o2)cc1 (stereo not shown)  inhibition (DRD3; enzyme activity; inhibitor; 10 µM): 31.3%
O=c1oc2c(O)c(O)cc3c(=O)oc4c(O)c(O)cc1c4c23  inhibition (USP51; enzyme activity; inhibitor; 5 µM): 33%
